According to ChEMBL document CHEMBL3352187, “Design, synthesis and molecular docking study of novel quinoxalin-2(1H)-ones as anti-tumor active agents with inhibition of tyrosine kinase receptor and studying their cyclooxygenase-2 activity” (Eur J Med Chem, 2014):

Legend:
[1] = system: HepG2; test: Cytotoxicity against human HepG2 cells after 48 hrs by sulforhodamine B assay; type: functional, cell-based; conditions: HepG2, 48 h
Procedure, shortened: (§1)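 Cells seeded at 10^4 per well, left 24 h to attach, then exposed to 0, 12.5, 25, 50 […] as printed, triplicate wells per dose, 48 h at 37 °C, 5% CO2. Fixed, stained with sulforhodamine B, excess dye removed with acetic acid, bound dye taken up in Tris EDTA and read on an ELISA reader. IC50 from survival curve of surviving fraction against concentration.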

[2] = system: MCF7; test: Cytotoxicity against human MCF7 cells after 48 hrs by sulforhodamine B assay; type: functional, cell-based; conditions: MCF7, 48 h; procedure, shortened: as §1
[3] = system: HepG2; test: Inhibition of protein tyrosine kinase in human HepG2 cells assessed as change in TRK level at cytotoxic IC50 level incubated for 24 hrs by ELISA method; type: cell-based; parameters: scale not given: the % may be the effect or the level left
Procedure, shortened: (§2)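 Cells kept in DMEM with 10% heat-inactivated fetal calf serum plus penicillin/streptomycin at 37 °C, 5% CO2. […] Cells homogenized in saline. TRK measured by double-antibody sandwich ELISA, OD 450 nm, read against a standard curve in triplicate. Percent inhibition relative to DMSO-treated control cells.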

[4] = system: MCF7; test: Inhibition of protein tyrosine kinase in human MCF7 cells assessed as change in TRK level at cytotoxic IC50 level incubated for 24 hrs by ELISA method; type: cell-based; parameters: scale not given: the % may be the effect or the level left; procedure, shortened: as §2
[5] = biological target: T1, Prostaglandin G/H synthase 1 (Ovis aries, UniProt P05979); test: Inhibition of ovine COX1 assessed as reduction in PGH2 production using arachidonic acid substrate by enzyme immunoassay
T1 sequence (P05979 whole entry): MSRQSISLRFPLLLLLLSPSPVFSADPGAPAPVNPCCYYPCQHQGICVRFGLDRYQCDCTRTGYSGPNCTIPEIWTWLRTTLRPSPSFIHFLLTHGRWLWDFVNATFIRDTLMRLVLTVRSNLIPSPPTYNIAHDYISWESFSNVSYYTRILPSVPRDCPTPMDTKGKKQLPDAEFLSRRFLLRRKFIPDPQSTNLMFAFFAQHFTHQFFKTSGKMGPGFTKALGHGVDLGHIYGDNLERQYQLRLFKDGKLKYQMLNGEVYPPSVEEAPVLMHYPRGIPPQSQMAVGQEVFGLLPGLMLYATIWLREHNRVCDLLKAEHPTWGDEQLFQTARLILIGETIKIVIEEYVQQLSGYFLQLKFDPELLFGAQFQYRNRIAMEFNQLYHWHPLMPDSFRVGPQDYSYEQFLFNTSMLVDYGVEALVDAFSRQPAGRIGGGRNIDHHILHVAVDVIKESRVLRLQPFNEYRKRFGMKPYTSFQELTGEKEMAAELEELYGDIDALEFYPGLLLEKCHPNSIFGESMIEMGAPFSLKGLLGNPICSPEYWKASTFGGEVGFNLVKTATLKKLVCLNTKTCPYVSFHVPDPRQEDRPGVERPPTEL
Procedure, shortened: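 Ovine COX-1 with heme in 0.1 M Tris-HCl pH 8.0 containing 5 mM EDTA and 2 mM phenol. Test compound given at […] final, from DMSO stock. Preincubated 5 min at 37 °C, then arachidonic acid added; stopped with 1 M HCl after 2 min. PGH2 reduced to PGF2a by stannous chloride, measured by competitive EIA at 410 nm. IC50 from concentration-inhibition curve, duplicate determinations.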

Cc1nn(-c2ccccc2)c(OC2CCCC2)c1/C=N/Nc1nc2ccccc2nc1O
IC50 [1]: 36.5 µM
IC50 [2]: 31.5 µM
Activity [3]: 40%
Activity [4]: 16.5%
IC50 [5]: > 50 µM

Cc1nn(-c2ccccc2)c(N(C)C)c1/C=N/Nc1nc2ccccc2nc1O
IC50 [1]: 31.5 µM
IC50 [2]: 18 µM
Activity [3]: 73%
Activity [4]: 62%
IC50 [5]: > 50 µM

Cc1nn(-c2ccccc2)c(SCC(=O)O)c1/C=N/Nc1nc2ccccc2nc1O
IC50 [1]: 40.6 µM
IC50 [2]: 33.6 µM
Activity [3]: 22%
Activity [4]: 4%

Cc1nn(-c2ccccc2)c(N2CCNCC2)c1/C=N/Nc1nc2ccccc2nc1O
IC50 [1]: 38.1 µM
IC50 [2]: 16.3 µM
Activity [3]: 20%
Activity [4]: 66%
IC50 [5]: > 50 µM

Cc1nn(-c2ccc([N+](=O)[O-])cc2)c(Cl)c1/C=N/Nc1nc2ccccc2[nH]c1=O
IC50 [1]: 34.2 µM
IC50 [2]: 20.7 µM
Activity [3]: 39%
Activity [4]: 40%

Cc1nn(-c2ccccc2)c(N2CCN(C)CC2)c1/C=N/Nc1nc2ccccc2nc1O
IC50 [1]: 11.4 µM
IC50 [2]: 10 µM
Activity [3]: 83%
Activity [4]: 83%
IC50 [5]: > 50 µM

Cc1nn(-c2ccccc2)c(SCCO)c1/C=N/Nc1nc2ccccc2nc1O
IC50 [1]: 23.4 µM
IC50 [2]: 11.3 µM
Activity [3]: 78%
Activity [4]: 82%

Cc1nn(-c2ccccc2)c(Cl)c1/C=N/Nc1nc2ccccc2[nH]c1=O
IC50 [1]: 19.6 µM
IC50 [2]: 25.2 µM
Activity [3]: 79%
Activity [4]: 34%
IC50 [5]: > 50 µM

CC(=O)N1CCN(c2c(/C=N/Nc3nc4ccccc4nc3O)c(C)nn2-c2ccccc2)CC1
IC50 [1]: 11 µM
IC50 [2]: 18 µM
Activity [3]: 80%
IC50 [5]: > 50 µM

Cc1nn(-c2ccccc2)c(N2CCOCC2)c1/C=N/Nc1nc2ccccc2nc1O
IC50 [1]: 11 µM
IC50 [2]: 9.28 µM
Activity [3]: 84%
Activity [4]: 85%
IC50 [5]: > 50 µM

Cc1nn(-c2ccccc2)c(N2CCN(S(=O)(=O)c3ccccc3)CC2)c1/C=N/Nc1nc2ccccc2nc1O
IC50 [1]: 28.1 µM
IC50 [2]: 26.2 µM
Activity [3]: 19%
Activity [4]: 12%

Cc1nn(-c2ccccc2)c(N2CCCCC2)c1/C=N/Nc1nc2ccccc2nc1O
IC50 [1]: 18.1 µM
IC50 [2]: 12.8 µM
Activity [3]: 75%
Activity [4]: 74%
IC50 [5]: > 50 µM

Cc1nn(-c2ccccc2)c(N2CCN(S(=O)(=O)c3ccccc3[N+](=O)[O-])CC2)c1/C=N/Nc1nc2ccccc2nc1O
IC50 [1]: 32.2 µM
IC50 [2]: 14.3 µM
Activity [3]: 13%
Activity [4]: 37%
